Positions of bridges follow the written chain, without caps; N, C: chain ends. Residues, ends and D or L forms follow the SMILES beside them.

Among the data in ChEMBL document CHEMBL3797186, “Single Residue Substitutions That Confer Voltage-Gated Sodium Ion Channel Subtype Selectivity in the NaV1.7 Inhibitory Peptide GpTx-1” (J Med Chem, 2016) are IC50 values, retold here.

The experiment deals with Sodium channel protein type 5 subunit alpha (Homo sapiens, UniProt Q14524). The experiment in a line: Inhibition of human Nav1.5 expressed in HEK293 cells assessed as inward peak current by ion-works quattro patch clamp electrophysiology method. Type of experiment: cell-based. In short, it runs like this:
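Stable HEK293 line expressing human NaV1.5, recorded by population patch clamp on the IonWorks Quattro.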
(In general: The patch-clamp technique gives a direct electrical read-out from membranes.)

Sequence of Sodium channel protein type 5 subunit alpha (Q14524 whole entry): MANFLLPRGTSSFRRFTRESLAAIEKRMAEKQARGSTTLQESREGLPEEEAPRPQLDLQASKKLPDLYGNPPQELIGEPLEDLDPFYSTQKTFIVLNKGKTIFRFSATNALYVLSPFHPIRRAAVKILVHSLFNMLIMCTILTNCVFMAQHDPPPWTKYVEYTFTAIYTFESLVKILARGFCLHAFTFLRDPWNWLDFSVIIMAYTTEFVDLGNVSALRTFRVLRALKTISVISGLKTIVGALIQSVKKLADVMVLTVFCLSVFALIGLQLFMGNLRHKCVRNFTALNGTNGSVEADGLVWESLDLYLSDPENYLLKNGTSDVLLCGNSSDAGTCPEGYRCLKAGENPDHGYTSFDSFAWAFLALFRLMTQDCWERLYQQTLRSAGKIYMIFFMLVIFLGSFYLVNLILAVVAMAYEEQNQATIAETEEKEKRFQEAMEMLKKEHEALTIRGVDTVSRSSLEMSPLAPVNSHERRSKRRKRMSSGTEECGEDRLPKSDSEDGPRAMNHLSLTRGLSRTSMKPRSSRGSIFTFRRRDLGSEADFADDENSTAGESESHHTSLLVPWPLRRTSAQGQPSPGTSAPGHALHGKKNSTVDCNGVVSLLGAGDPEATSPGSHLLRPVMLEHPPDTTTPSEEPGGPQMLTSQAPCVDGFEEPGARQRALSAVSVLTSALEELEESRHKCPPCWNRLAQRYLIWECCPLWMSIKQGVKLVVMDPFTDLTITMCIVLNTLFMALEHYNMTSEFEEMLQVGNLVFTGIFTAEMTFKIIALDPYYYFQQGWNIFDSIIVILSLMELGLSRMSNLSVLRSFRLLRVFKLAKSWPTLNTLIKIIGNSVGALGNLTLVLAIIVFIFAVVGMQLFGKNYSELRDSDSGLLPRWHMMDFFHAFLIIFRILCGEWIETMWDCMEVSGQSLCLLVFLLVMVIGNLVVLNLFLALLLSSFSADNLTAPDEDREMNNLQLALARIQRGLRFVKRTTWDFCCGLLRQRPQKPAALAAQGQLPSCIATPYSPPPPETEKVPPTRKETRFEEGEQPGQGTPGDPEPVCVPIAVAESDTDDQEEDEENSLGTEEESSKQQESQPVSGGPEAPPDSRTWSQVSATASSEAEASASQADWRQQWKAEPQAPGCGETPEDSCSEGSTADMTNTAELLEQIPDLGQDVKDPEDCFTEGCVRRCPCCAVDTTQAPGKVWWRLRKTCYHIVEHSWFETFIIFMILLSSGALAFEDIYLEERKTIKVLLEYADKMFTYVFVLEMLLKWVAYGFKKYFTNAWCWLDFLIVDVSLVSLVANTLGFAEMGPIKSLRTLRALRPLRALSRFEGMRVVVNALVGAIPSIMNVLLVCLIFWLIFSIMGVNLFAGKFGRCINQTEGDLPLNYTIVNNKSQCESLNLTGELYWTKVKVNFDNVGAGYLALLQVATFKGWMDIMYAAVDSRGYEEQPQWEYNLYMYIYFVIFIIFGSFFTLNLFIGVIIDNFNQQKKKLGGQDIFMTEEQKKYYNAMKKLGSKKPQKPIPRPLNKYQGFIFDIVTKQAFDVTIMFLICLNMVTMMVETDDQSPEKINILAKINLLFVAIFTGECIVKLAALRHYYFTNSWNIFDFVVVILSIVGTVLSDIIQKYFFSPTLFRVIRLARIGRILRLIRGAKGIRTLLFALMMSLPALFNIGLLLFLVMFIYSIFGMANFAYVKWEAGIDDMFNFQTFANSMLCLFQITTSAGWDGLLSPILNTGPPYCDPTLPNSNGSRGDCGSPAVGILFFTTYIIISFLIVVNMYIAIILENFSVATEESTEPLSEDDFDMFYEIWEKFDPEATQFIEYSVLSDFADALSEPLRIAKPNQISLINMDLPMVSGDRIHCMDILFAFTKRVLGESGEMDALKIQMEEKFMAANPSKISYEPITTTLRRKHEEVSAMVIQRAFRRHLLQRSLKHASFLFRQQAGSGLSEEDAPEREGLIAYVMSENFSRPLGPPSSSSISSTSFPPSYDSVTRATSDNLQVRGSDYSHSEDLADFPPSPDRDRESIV

Regarding `CSCC[C@@H]1NC(=O)[C@H](Cc2ccccc2)NC(=O)CNC(=O)[C@H](CC(C)C)NC(=O)[C@@H](NC(=O)[C@@H](N)CC(=O)O)CSSC[C@@H]2NC(=O)[C@@H]3CSSC[C@@H](C(=O)N[C@@H](CCCCN)C(=O)N[C@@H](Cc4ccc(O)cc4)C(=O)N[C@H](C(=O)N[C@@H](Cc4ccccc4)C(N)=O)C(C)C)NC(=O)[C@H](Cc4c[nH]c5ccccc45)NC(=O)[C@H](CCCCN)NC(=O)[C@H](Cc4cnc[nH]4)NC(=O)[C@H]([C@@H](C)O)NC(=O)[C@H](CCCNC(=N)N)NC(=O)[C@H](CO)NC(=O)[C@H](CSSC[C@H](NC(=O)[C@H](CCCCN)NC(=O)[C@H](CCCNC(=N)N)NC1=O)C(=O)N[C@@H](Cc1cnc[nH]1)C(=O)N1CCC[C@H]1C(=O)N[C@@H](CC(=O)O)C(=O)N[C@@H](CC(N)=O)C(=O)N[C@@H](CC(=O)O)C(=O)N[C@@H](CCCCN)C(=O)N3)NC(=O)[C@H](C(C)C)NC(=O)[C@H](CC(C)C)NC(=O)[C@H](CC(N)=O)NC(=O)[C@@H]1CCCN1C(=O)[C@H](CCCNC(=N)N)NC2=O` (H-DCLGFMRKCHPDNDKCCRPNLVCSRTHKWCKYVF-NH2; disulfide 2-17, 9-23, 16-30), the half-maximal inhibitory concentration (IC50) (in general, the concentration at which inhibition is half-maximal) was over 5 µM.

With `CC[C@H](C)[C@@H]1NC(=O)[C@@H]2CSSC[C@@H]3NC(=O)[C@H](C(C)C)NC(=O)[C@H](CC(C)C)NC(=O)[C@H](CC(N)=O)NC(=O)[C@@H]4CCCN4C(=O)[C@H](CCCNC(=N)N)NC(=O)[C@H](CSSC[C@H](NC(=O)[C@@H](N)CC(=O)O)C(=O)N[C@@H](CC(C)C)C(=O)NCC(=O)N[C@@H](Cc4cccc5ccccc45)C(=O)N[C@@H](CCSC)C(=O)N[C@@H](CCCNC(=N)N)C(=O)N[C@@H](CCCCN)C(=O)N2)NC(=O)[C@H](CSSC[C@@H](C(=O)N[C@@H](CCCCN)C(=O)N[C@@H](Cc2ccc(O)cc2)C(=O)N[C@H](C(=O)N[C@@H](Cc2ccccc2)C(N)=O)C(C)C)NC(=O)[C@H](Cc2c[nH]c4ccccc24)NC(=O)[C@H](CCCCN)NC(=O)[C@H](Cc2c[nH]cn2)NC(=O)[C@H]([C@@H](C)O)NC(=O)[C@H](CCCNC(=N)N)NC(=O)[C@H](CO)NC3=O)NC(=O)[C@H](CCCCN)NC(=O)[C@H](CC(=O)O)NC(=O)[C@H](CC(N)=O)NC(=O)[C@H](CC(=O)O)NC(=O)[C@@H]2CCCN2C1=O`, the 50% inhibitory concentration (IC50) was over 5 µM.

For the molecule `CC[C@H](C)[C@@H]1NC(=O)[C@@H]2CSSC[C@@H]3NC(=O)[C@H](C(C)C)NC(=O)[C@H](CC(C)C)NC(=O)[C@H](CC(N)=O)NC(=O)[C@@H]4CCCN4C(=O)[C@H](CCCNC(=N)N)NC(=O)[C@H](CSSC[C@H](NC(=O)[C@@H](N)CC(=O)O)C(=O)N[C@@H](CC(C)C)C(=O)N[C@@H](Cc4c[nH]c5ccccc45)C(=O)N[C@@H](Cc4ccccc4)C(=O)N[C@@H](CCSC)C(=O)N[C@@H](CCCNC(=N)N)C(=O)N[C@@H](CCCCN)C(=O)N2)NC(=O)[C@H](CSSC[C@@H](C(=O)N[C@@H](CCCCN)C(=O)N[C@@H](Cc2ccc(O)cc2)C(=O)N[C@H](C(=O)N[C@@H](Cc2ccccc2)C(N)=O)C(C)C)NC(=O)[C@H](Cc2c[nH]c4ccccc24)NC(=O)[C@H](CCCCN)NC(=O)[C@H](Cc2cnc[nH]2)NC(=O)[C@H]([C@@H](C)O)NC(=O)[C@H](CCCNC(=N)N)NC(=O)[C@H](CO)NC3=O)NC(=O)[C@H](CCCCN)NC(=O)[C@H](CC(=O)O)NC(=O)[C@H](CC(N)=O)NC(=O)[C@H](CC(=O)O)NC(=O)[C@@H]2CCCN2C1=O` (H-DCLWFMRKCIPDNDKCCRPNLVCSRTHKWCKYVF-NH2; disulfide 2-17, 9-23, 16-30), the concentration for half-maximal inhibition (IC50) is over 5 µM.

Regarding `CC[C@H](C)[C@@H]1NC(=O)[C@@H]2CSSC[C@@H]3NC(=O)[C@H](C(C)C)NC(=O)[C@H](CC(C)C)NC(=O)[C@H](CC(N)=O)NC(=O)[C@@H]4CCCN4C(=O)[C@H](CCCNC(=N)N)NC(=O)[C@H](CSSC[C@H](NC(=O)[C@@H](N)CC(=O)O)C(=O)N[C@@H](CC(C)C)C(=O)NCC(=O)N[C@@H](Cc4ccccc4)C(=O)N[C@@H](CCSC)C(=O)N[C@@H](CCCNC(=N)N)C(=O)N[C@@H](CCCCN)C(=O)N2)NC(=O)[C@H](CSSC[C@@H](C(=O)N[C@@H](CCCCN)C(=O)N[C@@H](Cc2ccc(O)cc2)C(=O)N[C@@H](CCCNC(=N)N)C(=O)N[C@@H](Cc2ccccc2)C(N)=O)NC(=O)[C@H](Cc2c[nH]c4ccccc24)NC(=O)[C@H](CCCCN)NC(=O)[C@H](Cc2cnc[nH]2)NC(=O)[C@H]([C@@H](C)O)NC(=O)[C@H](CCCNC(=N)N)NC(=O)[C@H](CO)NC3=O)NC(=O)[C@H](CCCCN)NC(=O)[C@H](CC(=O)O)NC(=O)[C@H](CC(N)=O)NC(=O)[C@H](CC(=O)O)NC(=O)[C@@H]2CCCN2C1=O` (H-DCLGFMRKCIPDNDKCCRPNLVCSRTHKWCKYRF-NH2; disulfide 2-17, 9-23, 16-30), the half-maximal inhibitory concentration (IC50) was over 5 µM.

On to `CC[C@H](C)[C@@H]1NC(=O)[C@@H]2CSSC[C@@H]3NC(=O)[C@H](C(C)C)NC(=O)[C@H](CC(C)C)NC(=O)[C@H](CC(N)=O)NC(=O)[C@@H]4CCCN4C(=O)[C@H](CCCNC(=N)N)NC(=O)[C@H](CSSC[C@H](NC(=O)[C@@H](N)CC(=O)O)C(=O)N[C@@H](CC(C)C)C(=O)NCC(=O)N[C@@H](Cc4ccccc4)C(=O)N[C@@H](CCSC)C(=O)N[C@@H](CCCNC(=N)N)C(=O)N[C@@H](CCCCN)C(=O)N2)NC(=O)[C@H](CSSC[C@@H](C(=O)N[C@@H](CCCCN)C(=O)N[C@@H](Cc2ccc(O)cc2)C(=O)N[C@@H](Cc2c[nH]c4ccccc24)C(=O)N[C@@H](Cc2ccccc2)C(N)=O)NC(=O)[C@H](Cc2c[nH]c4ccccc24)NC(=O)[C@H](CCCCN)NC(=O)[C@H](Cc2c[nH]cn2)NC(=O)[C@H]([C@@H](C)O)NC(=O)[C@H](CCCNC(=N)N)NC(=O)[C@H](CO)NC3=O)NC(=O)[C@H](CCCCN)NC(=O)[C@H](CC(=O)O)NC(=O)[C@H](CC(N)=O)NC(=O)[C@H](CC(=O)O)NC(=O)[C@@H]2CCCN2C1=O` (H-DCLGFMRKCIPDNDKCCRPNLVCSRTHKWCKYWF-NH2; disulfide 2-17, 9-23, 16-30), for which the half-maximal inhibitory concentration (IC50) was over 5 µM.

Turning to `CSCC[C@@H]1NC(=O)[C@H](Cc2ccccc2)NC(=O)CNC(=O)[C@H](CC(C)C)NC(=O)[C@@H](NC(=O)[C@@H](N)CC(=O)O)CSSC[C@@H]2NC(=O)[C@@H]3CSSC[C@@H](C(=O)N[C@@H](CCCCN)C(=O)N[C@@H](Cc4ccc(O)cc4)C(=O)N[C@H](C(=O)N[C@@H](Cc4ccccc4)C(N)=O)C(C)C)NC(=O)[C@H](Cc4c[nH]c5ccccc45)NC(=O)[C@H](CCCCN)NC(=O)[C@H](Cc4cnc[nH]4)NC(=O)[C@H]([C@@H](C)O)NC(=O)[C@H](CCCNC(=N)N)NC(=O)[C@H](CO)NC(=O)[C@H](CSSC[C@H](NC(=O)[C@H](CCCCN)NC(=O)[C@H](CCCNC(=N)N)NC1=O)C(=O)N[C@@H]([C@@H](C)O)C(=O)N1CCC[C@H]1C(=O)N[C@@H](CC(=O)O)C(=O)N[C@@H](CC(N)=O)C(=O)N[C@@H](CC(=O)O)C(=O)N[C@@H](CCCCN)C(=O)N3)NC(=O)[C@H](C(C)C)NC(=O)[C@H](CC(C)C)NC(=O)[C@H](CC(N)=O)NC(=O)[C@@H]1CCCN1C(=O)[C@H](CCCNC(=N)N)NC2=O` (H-DCLGFMRKCTPDNDKCCRPNLVCSRTHKWCKYVF-NH2; disulfide 2-17, 9-23, 16-30), the IC50 was over 5 µM.

On to `CC[C@H](C)[C@@H]1NC(=O)[C@@H]2CSSC[C@@H]3NC(=O)[C@H](C(C)C)NC(=O)[C@H](CC(C)C)NC(=O)[C@H](CC(N)=O)NC(=O)[C@H](CCCNC(=N)N)NC(=O)[C@H](CCCNC(=N)N)NC(=O)[C@H](CSSC[C@H](NC(=O)[C@@H](N)CC(=O)O)C(=O)N[C@@H](CC(C)C)C(=O)NCC(=O)N[C@@H](Cc4ccccc4)C(=O)N[C@@H](CCSC)C(=O)N[C@@H](CCCNC(=N)N)C(=O)N[C@@H](CCCCN)C(=O)N2)NC(=O)[C@H](CSSC[C@@H](C(=O)N[C@@H](CCCCN)C(=O)N[C@@H](Cc2ccc(O)cc2)C(=O)N[C@H](C(=O)N[C@@H](Cc2ccccc2)C(N)=O)C(C)C)NC(=O)[C@H](Cc2c[nH]c4ccccc24)NC(=O)[C@H](CCCCN)NC(=O)[C@H](Cc2cnc[nH]2)NC(=O)[C@H]([C@@H](C)O)NC(=O)[C@H](CCCNC(=N)N)NC(=O)[C@H](CO)NC3=O)NC(=O)[C@H](CCCCN)NC(=O)[C@H](CC(=O)O)NC(=O)[C@H](CC(N)=O)NC(=O)[C@H](CC(=O)O)NC(=O)[C@@H]2CCCN2C1=O` (H-DCLGFMRKCIPDNDKCCRRNLVCSRTHKWCKYVF-NH2; disulfide 2-17, 9-23, 16-30), for which the IC50 is over 5 µM.

For the molecule `CC[C@H](C)[C@@H]1NC(=O)[C@@H]2CSSC[C@@H]3NC(=O)[C@H](C(C)C)NC(=O)[C@H](CC(C)C)NC(=O)[C@H](CC(N)=O)NC(=O)[C@@H]4CCCN4C(=O)[C@H](CCCNC(=N)N)NC(=O)[C@H](CSSC[C@H](NC(=O)[C@@H](N)CCCCN)C(=O)N[C@@H](CC(C)C)C(=O)NCC(=O)N[C@@H](Cc4ccccc4)C(=O)N[C@@H](CCSC)C(=O)N[C@@H](CCCNC(=N)N)C(=O)N[C@@H](CCCCN)C(=O)N2)NC(=O)[C@H](CSSC[C@@H](C(=O)N[C@@H](CCCCN)C(=O)N[C@@H](Cc2ccc(O)cc2)C(=O)N[C@H](C(=O)N[C@@H](Cc2ccccc2)C(N)=O)C(C)C)NC(=O)[C@H](Cc2c[nH]c4ccccc24)NC(=O)[C@H](CCCCN)NC(=O)[C@H](Cc2cnc[nH]2)NC(=O)[C@H]([C@@H](C)O)NC(=O)[C@H](CCCNC(=N)N)NC(=O)[C@H](CO)NC3=O)NC(=O)[C@H](CCCCN)NC(=O)[C@H](CC(=O)O)NC(=O)[C@H](CC(N)=O)NC(=O)[C@H](CC(=O)O)NC(=O)[C@@H]2CCCN2C1=O` (H-KCLGFMRKCIPDNDKCCRPNLVCSRTHKWCKYVF-NH2; disulfide 2-17, 9-23, 16-30), the concentration for half-maximal inhibition (IC50) is over 5 µM.
